Results gathered from unrelated publications.
Each line is one published result; the experiments were not run side by side.
Target: Angiopoietin-1 receptor (TEK, Homo sapiens, UniProt Q02763)

CS(=O)(=O)N1CCCC(NC(=O)[C@H](CCC2CCCCC2)NC(=O)c2ccc(CNc3ncnc4c3nnn4-c3ccccc3)cc2)C1 (some centres unmarked)  remaining binding (cell-free assay, competition with immobilised ligand; 0.1 µM): 73%
N#Cc1ccccc1CSc1nnc2c(n1)[nH]c1ccccc12  remaining binding (binding, competition with immobilised ligand; 10 µM): 100%
CC1CCCN1c1nccc(-c2cnn3ncccc23)n1 (centres unmarked)  remaining binding (binding; 1 µM): 98%
O=C(NCCCN1CCOCC1)c1ccc(Nc2ncc(Cl)c(-c3ccc(Cl)s3)n2)cc1  remaining binding (binding, competition with immobilised ligand; 1 µM): 47%
COc1cnc(Nc2cccc(S(N)(=O)=O)c2)nc1N1CCN(c2ccccc2)CC1  remaining binding (binding, competition with immobilised ligand; 1 µM): 100%
Nc1ncc2c(n1)-c1c([nH]c3ccc(C#CC4CC4)cc13)CCCC2  remaining binding (binding, competition with immobilised ligand; 1 µM): 100%
O=C(NCCCN1CCOCC1)c1ccc(Nc2nccc(-c3cc4ccccc4s3)n2)cc1  remaining binding (binding, competition with immobilised ligand; 1 µM): 58%
CC(=O)C1=C(C)N(c2cccc(C(F)(F)F)c2)C(=O)N[C@@H]1c1ccc(C#N)nc1  remaining binding (cell-free assay, competition with immobilised ligand; 1 µM): 100%
CN(C)c1ncc(F)c(-c2cnn3ncccc23)n1  remaining binding (binding; 1 µM): 100%
CCN1CCN(Cc2ccc(C(=O)Nc3ccc(C)c(Oc4ccc5c(c4)CC(=O)N5)c3)cc2C(F)(F)F)CC1  remaining binding (binding, competition with immobilised ligand; 1 µM): 100%
CN(C)c1nccc(-c2cnn3ncccc23)n1  remaining binding (binding; 1 µM): 100%
CNC(=O)c1ccc(Nc2ncc(C(F)(F)F)c(NCc3nccnc3N(C)S(C)(=O)=O)n2)cc1  remaining binding (cell-free assay, competition with immobilised ligand; 0.1 µM): 69%
C[C@@H]1CN(c2ccc3ncc(-c4ccc5[nH]nc(C6CC6)c5c4)n3n2)C[C@H](C)O1  remaining binding (binding, competition with immobilised ligand; 50 nM): 99%
CCS(=O)(=O)c1cc2cc(C[C@@](O)(CC(C)(C)c3ccc(F)cc3C(N)=O)C(F)(F)F)[nH]c2cn1  remaining binding (cell-free assay, competition with immobilised ligand; 1 µM): 94%
N[C@@H]1CCN(c2nccc(-c3cnn4ncccc34)n2)C1  remaining binding (binding; 1 µM): 98%
O=C(NCCCC1CCCCC1)c1ccc(CNC(=O)c2cnn(-c3ccccc3)c2C(F)(F)F)cc1  remaining binding (cell-free assay, competition with immobilised ligand; 0.1 µM): 100%
C[C@@H]1CCN(c2nccc(-c3cnn4ncccc34)n2)C1  remaining binding (binding; 1 µM): 77%
